Active and inactive are the calls of the source. The calls are words filed in the database; no cut-off is given here.
Tests used:
[1] = target: T1, Alpha-2A adrenergic receptor (Homo sapiens) (UniProt P08913); test: Antagonist activity at human alpha2A adrenoceptor expressed in CHO cells assessed as effect on agonist-induced extracellular acidification by microphysiometry; type: functional, cell-based
T1 sequence (whole entry): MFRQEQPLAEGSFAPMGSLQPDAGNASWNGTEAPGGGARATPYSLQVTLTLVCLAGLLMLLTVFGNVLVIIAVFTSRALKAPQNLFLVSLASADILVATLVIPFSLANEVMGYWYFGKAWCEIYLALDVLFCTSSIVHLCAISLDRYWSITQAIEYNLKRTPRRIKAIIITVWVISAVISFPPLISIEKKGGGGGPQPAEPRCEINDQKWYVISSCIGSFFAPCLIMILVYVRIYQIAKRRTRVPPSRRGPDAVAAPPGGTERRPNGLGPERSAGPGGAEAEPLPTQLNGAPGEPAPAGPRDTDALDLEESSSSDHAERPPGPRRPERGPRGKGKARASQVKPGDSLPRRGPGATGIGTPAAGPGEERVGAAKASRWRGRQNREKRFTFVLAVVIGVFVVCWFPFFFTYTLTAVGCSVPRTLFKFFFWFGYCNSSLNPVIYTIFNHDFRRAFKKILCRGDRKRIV
Summary of the method: (§1)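 CHO cells stably expressing one human α2-AR subtype were run on the Cytosensor microphysiometer with bicarbonate-free DMEM perfusion. […] Kb = M/(concentration ratio − 1), where the ratio is EC50 with antagonist over EC50 without. Reported as pKb, mean ± SEM of 3–6 experiments.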

[2] = target: T2, Alpha-2B adrenergic receptor (Homo sapiens) (UniProt P18089); test: Antagonist activity at human alpha2B adrenoceptor expressed in CHO cells assessed as effect on agonist-induced extracellular acidification by microphysiometry; type: functional, cell-based; summary of the method: as §1
T2 sequence (whole entry): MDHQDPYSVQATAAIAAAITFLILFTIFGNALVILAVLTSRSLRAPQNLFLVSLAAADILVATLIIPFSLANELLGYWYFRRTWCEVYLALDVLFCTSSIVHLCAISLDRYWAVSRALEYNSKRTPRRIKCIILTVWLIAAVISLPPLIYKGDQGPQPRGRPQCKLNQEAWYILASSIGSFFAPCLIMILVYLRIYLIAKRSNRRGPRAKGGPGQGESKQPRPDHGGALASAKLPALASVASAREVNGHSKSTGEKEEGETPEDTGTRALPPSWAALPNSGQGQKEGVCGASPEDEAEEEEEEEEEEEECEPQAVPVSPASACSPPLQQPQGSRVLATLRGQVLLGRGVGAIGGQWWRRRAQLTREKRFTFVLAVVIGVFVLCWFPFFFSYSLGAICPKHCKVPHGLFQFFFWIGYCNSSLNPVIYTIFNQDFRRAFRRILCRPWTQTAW

[3] = target: T3, Alpha-2C adrenergic receptor (Homo sapiens) (UniProt P18825); test: Antagonist activity at human Alpha-2C adrenoceptor expressed in CHO cells assessed as effect on agonist-induced extracellular acidification by microphysiometry; type: functional, cell-based; summary of the method: as §1
T3 sequence (whole entry): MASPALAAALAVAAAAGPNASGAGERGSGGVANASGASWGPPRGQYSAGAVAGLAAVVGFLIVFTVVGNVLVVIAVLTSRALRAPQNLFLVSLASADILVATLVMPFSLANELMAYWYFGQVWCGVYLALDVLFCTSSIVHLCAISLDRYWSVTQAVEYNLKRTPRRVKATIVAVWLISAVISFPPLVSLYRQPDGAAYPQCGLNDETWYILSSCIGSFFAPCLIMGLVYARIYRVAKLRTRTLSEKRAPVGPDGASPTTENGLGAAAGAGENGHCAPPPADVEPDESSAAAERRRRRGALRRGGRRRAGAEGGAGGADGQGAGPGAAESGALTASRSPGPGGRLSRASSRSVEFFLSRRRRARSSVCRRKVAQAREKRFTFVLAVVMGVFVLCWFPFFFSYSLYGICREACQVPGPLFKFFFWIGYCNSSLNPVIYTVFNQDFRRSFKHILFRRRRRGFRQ

[4] = target: T4, Alpha-2A adrenergic receptor (Homo sapiens, UniProt P08913); test: Displacement of [3H]RX821002 from human alpha2A adrenoceptor expressed in CHO cells; type: cell-based
T4 sequence (P08913 whole entry): T1 sequence (whole entry)
Summary of the method: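 Crude membranes from CHO cells expressing human α2A-AR were incubated in Tris-Mg buffer (50 mM Tris-HCl, 0.5 mM MgCl₂, pH 7.5). Ki came from one- or two-site nonlinear regression and is given as pKi.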

[5] = target: T4, Alpha-2A adrenergic receptor; test: Agonist activity at human alpha2A adrenoceptor expressed in CHO cells assessed as induction of extracellular acidification by microphysiometry; type: functional, cell-based
Summary of the method: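 CHO cells stably expressing human α2A-AR were seeded at 3 × 10⁵ cells/cup and held 24 h at 37 °C under 5% CO₂. They were then perfused at 100 μL/min with bicarbonate-free DMEM containing glutamine and NaCl. Agonist exposure lasted 4 min, with 30 min washes between exposures.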

[6] = target: T5, Alpha-2B adrenergic receptor (Homo sapiens, UniProt P18089); test: Displacement of [3H]RX821002 from human alpha2B adrenoceptor expressed in CHO cells; type: cell-based
T5 sequence (P18089 whole entry): T2 sequence (whole entry)
Summary of the method: (§2)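 Buffer was Tris-Mg (50 mM Tris-HCl, 0.5 mM MgCl2, pH 7.5), competitor 10^-9 to 10^-4 M, 30 min at room temperature. Bound ligand was filtered and counted. Ki by nonlinear one- or two-site fit, reported as pKi.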

[7] = target: T6, Alpha-2C adrenergic receptor (Homo sapiens, UniProt P18825); test: Displacement of [3H]RX821002 from human Alpha-2C adrenoceptor expressed in CHO cells; type: cell-based; summary of the method: as §2
T6 sequence (P18825 whole entry): T3 sequence (whole entry)

[8] = target: T6, Alpha-2C adrenergic receptor; test: Agonist activity at human Alpha-2C adrenoceptor expressed in CHO cells assessed as induction of extracellular acidification by microphysiometry; type: functional, cell-based
Summary of the method: (§3)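 Cytosensor microphysiometry on CHO cells stably expressing one human α2-AR subtype, seeded at 3 × 10⁵ cells/cup and grown 24 h at 37 °C. Cells were perfused with bicarbonate-free DMEM and exposed to agonist for 4 min, with 30 min washes between exposures. The read-out is the change in acidification rate: peak after agonist minus the mean of three prior readings. Mean ± SEM, 3–6 experiments.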

[9] = target: T3, Alpha-2C adrenergic receptor (Homo sapiens); test: Agonist activity at human Alpha-2C adrenoceptor expressed in CHO cells assessed as induction of extracellular acidification by microphysiometry relative to (-)noradrenaline; type: functional, cell-based
Summary of the method: as §3, with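 “readings. […]” for “readings.”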

[10] = target: T2, Alpha-2B adrenergic receptor (Homo sapiens); settings: CHO
[11] = target: T5, Alpha-2B adrenergic receptor; test: Agonist activity at human alpha2B adrenoceptor expressed in CHO cells assessed as induction of extracellular acidification by microphysiometry
Mus musculus [12] = test: Enhancement of morphine-induced analgesic effect in CD1 mouse at 0.05 mg/kg, ip administered 15 mins before morphine dosing measured 30 to 240 mins post morphine challenge by radiant heat tail flick test; type: functional, organism-based; set-up: dose 0.05 mg/kg
Summary of the method: (§4)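 Male CD-1 mice (25–35 g) received test agent 0.05 mg/kg ip or vehicle 15 min before morphine 5 mg/kg sc. Radiant-heat tail-flick to the lower third of the tail; baseline latency (2–3 s) is the mean of two trials. Latencies were read at 30, 60, 90, 120 and 240 min and expressed as %MPE. 7–8 mice per group, mean ± SEM.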

Mus musculus [13] = test: Analgesic effect in CD1 mouse at 0.05 mg/kg, ip by radiant heat tail flick test; type: functional, organism-based; set-up: dose 0.05 mg/kg; summary of the method: as §4
Mus musculus [14] = test: Enhancement of morphine-induced analgesic effect in CD1 mouse at 0.05 mg/kg, ip administered 15 mins before morphine dosing measured 30 to 240 mins post morphine challenge in presence of Alpha-2C adrenergic receptor antagonist yohimbine by radiant heat tail flick test; type: functional, organism-based; set-up: dose 0.05 mg/kg
Summary of the method: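 Male CD-1 mice got yohimbine 1.250 mg/kg ip 15 min before test agent (0.05 mg/kg ip). Test agent was given 15 min before morphine 5 mg/kg sc. Radiant-heat tail-flick latency was read 30–240 min after morphine and expressed as %MPE.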

Mus musculus [15] = test: Reduction in morphine tolerance acquisition in CD1 mouse assessed as morphine analgesic effect incidence at 0.05 mg/kg, ip administered as single dose 15 mins before last morphine dosing on test day post morphine challenge by radiant heat tail flick test; type: functional; set-up: scale not given: the % may be the effect or the level left; settings: route intraperitoneal
Summary of the method: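 Tolerance was induced in male CD-1 mice with morphine 10 mg/kg sc twice daily at 12 h intervals for 5 days. On day 5, test agent 0.05 mg/kg ip was given once, 15 min before the last morphine injection. Tail-flick antinociception was read 30 min after that injection and expressed as %MPE, with day 1 vs day 5 compared.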

Mus musculus [16] = test: Reduction in morphine dependence expression in CD1 mouse assessed as decrease in expression of naloxone-precipitated withdrawal syndrome at 0.05 mg/kg, ip administered as single dose […] on test day post morphine challenge […]; type: functional, organism-based; set-up: dose 0.05 mg/kg
Mus musculus [17] = test: Toxicity in CD1 mouse assessed as effect on sleep duration at 0.05 mg/kg, ip by pentobarbital sodium induced sleep time assay; type: organism-based; set-up: dose 0.05 mg/kg, route intraperitoneal; settings: in vivo
Summary of the method: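 Male CD-1 mice (n = 10 per group) were given test agent 0.05 mg/kg or vehicle, then sodium pentobarbital 50 mg/kg ip 15 min later. Sleep duration, the time from loss to regain of the righting reflex, was recorded in seconds. Mean ± SEM.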

Mus musculus [18] = test: Reduction in morphine tolerance acquisition in CD1 mouse assessed as morphine analgesic effect incidence at 0.05 mg/kg, ip bid administered 15 mins before last morphine dosing by radiant heat tail flick test; type: functional, organism-based; set-up: dose 0.05 mg/kg
Mus musculus [19] = test: Reduction in morphine dependence expression in CD1 mouse assessed as decrease in expression of naloxone-precipitated withdrawal syndrome at 0.05 mg/kg, ip bid administered 15 mins before last morphine dosing […]; type: functional, organism-based; set-up: dose 0.05 mg/kg
Summary of the method: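 In male CD-1 mice, morphine 10 mg/kg sc was given twice daily at 12 h intervals for 6 days, with test agent 0.05 mg/kg ip 15 min before each morphine dose. Jumping was counted, and somatic signs were scored as the sum of rearing, forepaw tremor and teeth chatter. Blind observers; mean ± SEM.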

Row | SMILES | pKb [1] | pKb [2] | Ki [4] [nM] | Ki [6] [nM] | Ki [7] [nM] | EC50 [8] [nM] | Intrinsic activity [9] | EC50 [11] [nM] | further results
1 | CC(Oc1ccccc1)C1=NCCN1 (racemic) | 7.01 | 6.2 |  |  |  |  |  |  | pKb [3]: 6.85
2 | C[C@@H](Oc1ccccc1-c1ccsc1)C1=NCCN1 |  |  | 166 | 708 | 316 | 100 | 0.7 |  | EC50 [5]: 3160 nM; pEC50 [10]: inactive
3 | C[C@H](Oc1ccccc1-c1ccsc1)C1=NCCN1 |  |  | 44.7 | 447 | 126 | 6.31 | 0.9 | 1000 | EC50 [5]: 63.1 nM
4 | CC(Oc1ccccc1-c1ccsc1)C1=NCCN1 (racemic) |  |  |  |  |  |  | 0.85 |  | pEC50 [10]: inactive
5 | C=CCc1ccccc1O[C@@H](C)C1=NCCN1 | 7.8 |  |  | 398 | 70.8 | 25.1 | 0.9 | 1000 | Activity (Mus musculus [12]): Active; Activity (Mus musculus [13]): inactive; Activity (Mus musculus [14]): inactive; Activity (Mus musculus [15]): 22%; Activity (Mus musculus [16]): Active; Activity (Mus musculus [17]): Non-toxic; Activity (Mus musculus [18]): Active; Activity (Mus musculus [19]): Active
6 | CC(Oc1ccccc1-c1cccc([N+](=O)[O-])c1)C1=NCCN1 (racemic) | 6.8 | 5.9 |  |  |  |  | 0.6 |  | 
7 | CC(Oc1ccccc1C1CC1)C1=NCCN1 (racemic) | 7 |  | 22.9 | 309 | 79.4 | 39.8 | 0.9 | 3160 | 
8 | C[C@H](Oc1ccccc1C1CC1)C1=NCCN1 | 7.7 |  | 20.9 | 263 | 63.1 | 35.5 | 0.9 | 3160 | Activity (Mus musculus [12]): Active; Activity (Mus musculus [13]): inactive
9 | C[C@@H](Oc1ccccc1-c1ccccc1)C1=NCCN1 |  |  |  |  |  |  | 0.7 |  | 
10 | C[C@H](Oc1ccccc1-c1cccc([N+](=O)[O-])c1)C1=NCCN1 | 7.35 | 5.93 |  |  |  |  | 0.45 |  | 
